Test results published in ChEMBL document CHEMBL4359823, “Switching on the activity of 1,5-diaryl-pyrrole derivatives against drug-resistant ESKAPE bacteria: Structure-activity relationships and mode of action studies” (Eur J Med Chem, 2019).
Values after ≈ are worked out from the molar mass of the structure shown.

Assays:
Format in all cases: functional
Enterococcus faecalis [1] = experiment: Antibacterial activity against vancomycin resistant Enterococcus faecalis NCTC12204 measured after overnight incubation by microbroth dilution method
Procedure, shortened: (§1)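 Microbroth dilution: DMSO stocks diluted in water, 2-fold series. Overnight TSB cultures back-diluted to OD 0.01 and mixed 1:1 with compound. Incubated overnight at 37 °C; MIC taken as lowest concentration without visible growth (<0.1 OD600). Run in duplicate; matching DMSO levels checked for effect on growth.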

Enterococcus faecalis [2] = experiment: Antibacterial activity against vancomycin resistant Enterococcus faecalis NCTC12201 measured after overnight incubation by microbroth dilution method; procedure, shortened: as §1
Staphylococcus aureus [3] = experiment: Antibacterial activity against methicillin sensitive Staphylococcus aureus NCTC 6571 measured after overnight incubation by microbroth dilution method; procedure, shortened: as §1
Staphylococcus aureus [4] = experiment: Antibacterial activity against methicillin resistant Staphylococcus aureus NCTC13616 measured after overnight incubation by microbroth dilution method; procedure, shortened: as §1
Staphylococcus aureus [5] = experiment: Antibacterial activity against methicillin resistant Staphylococcus aureus NCTC13277 measured after overnight incubation by microbroth dilution method; procedure, shortened: as §1
Enterococcus faecalis [6] = experiment: Antibacterial activity against vancomycin sensitive Enterococcus faecalis NCTC775 measured after overnight incubation by microbroth dilution method; procedure, shortened: as §1
Klebsiella pneumoniae [7] = experiment: Antibacterial activity against Klebsiella pneumoniae NCTC13368 measured after overnight incubation by microbroth dilution method
Procedure, shortened: (§2)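 Microbroth dilution MIC. Compound DMSO stocks were diluted in water as a 2-fold series. Overnight TSB cultures were back-diluted to OD 0.01 and mixed 1:1 with compound. Plates were incubated overnight at 37 °C. MIC was the lowest concentration without visible growth (<0.1 OD600), run in duplicate.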

Klebsiella pneumoniae [8] = experiment: Antibacterial activity against Klebsiella pneumoniae M6 measured after overnight incubation by microbroth dilution method; procedure, shortened: as §2
Acinetobacter baumannii [9] = experiment: Antibacterial activity against Acinetobacter baumannii AYE measured after overnight incubation by microbroth dilution method; procedure, shortened: as §2
Acinetobacter baumannii [10] = experiment: Antibacterial activity against Acinetobacter baumannii ATCC 17978 measured after overnight incubation by microbroth dilution method; procedure, shortened: as §2
Pseudomonas aeruginosa [11] = experiment: Antibacterial activity against Pseudomonas aeruginosa PAO1 measured after overnight incubation by microbroth dilution method; procedure, shortened: as §2
Pseudomonas aeruginosa [12] = experiment: Antibacterial activity against Pseudomonas aeruginosa NCTC13437 measured after overnight incubation by microbroth dilution method; procedure, shortened: as §2
Escherichia coli = experiment: Antibacterial activity against Escherichia coli NCTC12923 measured after overnight incubation by microbroth dilution method; procedure, shortened: as §2
Staphylococcus aureus [13] = experiment: Antibacterial activity against methicillin-resistant Staphylococcus aureus EMRSA15 measured after overnight incubation by microbroth dilution method; procedure, shortened: as §1
Staphylococcus aureus [14] = experiment: Antibacterial activity against methicillin-sensitive Staphylococcus aureus ATCC 9144 measured after overnight incubation by microbroth dilution method; procedure, shortened: as §1
Staphylococcus aureus [15] = experiment: Antibacterial activity against methicillin-resistant Staphylococcus aureus MRSA252 measured after overnight incubation by microbroth dilution method; procedure, shortened: as §1
Klebsiella pneumoniae [16] = experiment: Antibacterial activity against Klebsiella pneumoniae NCTC13368 measured after overnight incubation in presence of polymyxin B nonapeptide by microbroth dilution method
Klebsiella pneumoniae [17] = experiment: Antibacterial activity against Klebsiella pneumoniae M6 measured after overnight incubation in presence of polymyxin B nonapeptide by microbroth dilution method
Acinetobacter baumannii [18] = experiment: Antibacterial activity against Acinetobacter baumannii AYE measured after overnight incubation in presence of polymyxin B nonapeptide by microbroth dilution method
Acinetobacter baumannii [19] = experiment: Antibacterial activity against Acinetobacter baumannii ATCC 17978 measured after overnight incubation in presence of polymyxin B nonapeptide by microbroth dilution method
Pseudomonas aeruginosa [20] = experiment: Antibacterial activity against Pseudomonas aeruginosa PAO1 measured after overnight incubation in presence of polymyxin B nonapeptide by microbroth dilution method
Pseudomonas aeruginosa [21] = experiment: Antibacterial activity against Pseudomonas aeruginosa NCTC13437 measured after overnight incubation in presence of polymyxin B nonapeptide by microbroth dilution method

Row | SMILES | MIC (Enterococcus faecalis [1]) [mg/L] | MIC (Enterococcus faecalis [2]) [mg/L] | MIC (Staphylococcus aureus [3]) [mg/L] | MIC (Staphylococcus aureus [4]) [mg/L] | MIC (Staphylococcus aureus [5]) [mg/L] | MIC (Enterococcus faecalis [6]) [mg/L] | MIC (Klebsiella pneumoniae [7]) [mg/L] | MIC (Klebsiella pneumoniae [8]) [mg/L] | MIC (Acinetobacter baumannii [9]) [mg/L] | MIC (Acinetobacter baumannii [10]) [mg/L] | MIC (Pseudomonas aeruginosa [11]) [mg/L] | MIC (Pseudomonas aeruginosa [12]) [mg/L] | MIC (Escherichia coli) [mg/L] | MIC (Staphylococcus aureus [13]) [mg/L] | MIC (Staphylococcus aureus [14]) [mg/L] | MIC (Staphylococcus aureus [15]) [mg/L] | also measured
1 | Cc1c(CNC2CCCCC2)cc(-c2ccc(Cl)cc2)n1-c1ccc(Cl)cc1Cl | 2 (≈ 4.47 µM) | 4 (≈ 8.93 µM) | 4 (≈ 8.93 µM) | 4 (≈ 8.93 µM) | 4 (≈ 8.93 µM) | 4 (≈ 8.93 µM) | > 128 | > 128 | > 128 | 128 (≈ 286 µM) | > 128 | > 128 | > 128 | – | – | – | –
2 | Cc1c(CNCCNc2ccccc2)cc(-c2ccc(Cl)cc2)n1-c1ccc(Cl)cc1 | 4 to 8 (≈ 8.88 to 17.8 µM) | 4 (≈ 8.88 µM) | 4 to 8 (≈ 8.88 to 17.8 µM) | 4 to 8 (≈ 8.88 to 17.8 µM) | 4 to 8 (≈ 8.88 to 17.8 µM) | 4 (≈ 8.88 µM) | > 128 | > 128 | > 128 | > 128 | > 128 | > 128 | > 128 | – | – | – | –
3 | Cc1cc(CNC2C3CC4CC(C3)CC2C4)c(C)n1-c1ccc(Cl)cc1 (configuration not stated) | 64 (≈ 173 µM) | 128 (≈ 347 µM) | – | – | – | 128 (≈ 347 µM) | – | – | – | – | – | – | – | > 128 | 128 (≈ 347 µM) | 128 (≈ 347 µM) | –
4 | Cc1c(CNC2CCCCC2)cc(-c2ccc(Cl)cc2)n1-c1cccc(F)c1 | 4 (≈ 10.1 µM) | 4 (≈ 10.1 µM) | 8 (≈ 20.2 µM) | 8 (≈ 20.2 µM) | 8 (≈ 20.2 µM) | 8 (≈ 20.2 µM) | > 128 | > 128 | 128 (≈ 322 µM) | 128 (≈ 322 µM) | > 128 | > 128 | > 128 | – | – | – | –
5 | Cc1cccc(-n2c(C)cc(CN3CCN(C4C5CC6CC(C5)CC4C6)CC3)c2C)c1 (configuration not stated) | 64 (≈ 153 µM) | 64 (≈ 153 µM) | – | – | – | 64 (≈ 153 µM) | – | – | – | – | – | – | – | 64 (≈ 153 µM) | 64 (≈ 153 µM) | 64 (≈ 153 µM) | –
6 | Cc1c(CNC(C)c2ccccc2)cc(-c2ccc(Cl)cc2)n1-c1ccc(Cl)cc1 (configuration not stated) | 2 (≈ 4.59 µM) | 2 to 4 (≈ 4.59 to 9.19 µM) | 4 (≈ 9.19 µM) | 4 (≈ 9.19 µM) | 4 (≈ 9.19 µM) | 2 to 4 (≈ 4.59 to 9.19 µM) | > 128 | > 128 | > 128 | > 128 | > 128 | > 128 | 16 to 128 (≈ 36.7 to 294 µM) | – | – | – | –
7 | Cc1c(CNC2CCCCC2)cc(-c2ccc(Cl)cc2)n1-c1ccc(Cl)cc1 | 2 (≈ 4.84 µM) | 4 (≈ 9.68 µM) | 4 (≈ 9.68 µM) | 4 (≈ 9.68 µM) | 4 (≈ 9.68 µM) | 4 (≈ 9.68 µM) | > 128 | > 128 | 128 (≈ 310 µM) | 64 (≈ 155 µM) | > 128 | > 128 | > 128 | – | – | – | MIC (Klebsiella pneumoniae [16]): > 128 mg/L; MIC (Klebsiella pneumoniae [17]): 64 mg/L; MIC (Acinetobacter baumannii [18]): 8 mg/L; MIC (Acinetobacter baumannii [19]): 4 mg/L; MIC (Pseudomonas aeruginosa [20]): > 128 mg/L; MIC (Pseudomonas aeruginosa [21]): 32 mg/L
8 | Cc1c(CNC2CCCCCC2)cc(-c2ccc(Cl)cc2)n1-c1ccc(Cl)cc1 | 2 (≈ 4.68 µM) | 2 (≈ 4.68 µM) | 4 (≈ 9.36 µM) | 4 (≈ 9.36 µM) | 4 (≈ 9.36 µM) | 4 (≈ 9.36 µM) | > 128 | > 128 | 128 (≈ 299 µM) | 64 (≈ 150 µM) | 128 (≈ 299 µM) | 128 (≈ 299 µM) | > 128 | – | – | – | –
9 | Cc1c(CNC2CCCCC2)cc(-c2ccc(C(C)(C)C)cc2)n1-c1ccc(Cl)cc1 | 2 (≈ 4.6 µM) | 2 (≈ 4.6 µM) | 4 (≈ 9.19 µM) | 4 (≈ 9.19 µM) | 4 (≈ 9.19 µM) | 4 (≈ 9.19 µM) | > 128 | > 128 | > 128 | > 128 | > 128 | > 128 | > 128 | – | – | – | –
10 | Cc1cc(CN2CCN(C3CC4CCC3C4)CC2)c(C)n1-c1ccc(Cl)cc1 (configuration not stated) | 32 (≈ 80.4 µM) | 32 (≈ 80.4 µM) | – | – | – | 64 (≈ 161 µM) | – | – | – | – | – | – | – | 64 (≈ 161 µM) | 64 (≈ 161 µM) | 64 (≈ 161 µM) | –
11 | Cc1c(CNC2CCCCC2)cc(-c2ccc(Cl)cc2)n1-c1ccc(O)cc1 | 32 (≈ 81 µM) | 32 (≈ 81 µM) | 32 (≈ 81 µM) | 8 to 64 (≈ 20.3 to 162 µM) | 32 (≈ 81 µM) | 64 (≈ 162 µM) | > 128 | > 128 | > 128 | 128 (≈ 324 µM) | > 128 | > 128 | > 128 | – | – | – | –
12 | Cc1c(CNC2C3CC4CC(C3)CC2C4)cc(-c2ccc(Cl)cc2)n1-c1ccc(Cl)cc1 (configuration not stated) | 2 (≈ 4.3 µM) | 2 (≈ 4.3 µM) | 4 (≈ 8.59 µM) | 4 (≈ 8.59 µM) | 4 (≈ 8.59 µM) | 4 (≈ 8.59 µM) | > 128 | > 128 | > 128 | > 128 | > 128 | > 128 | > 128 | – | – | – | –
13 | Cc1cc(CNCCc2ccccc2)c(C)n1-c1ccc(Cl)cc1 | 8 (≈ 23.6 µM) | 16 (≈ 47.2 µM) | – | – | – | 32 (≈ 94.4 µM) | – | – | – | – | – | – | – | 32 (≈ 94.4 µM) | 32 (≈ 94.4 µM) | 32 (≈ 94.4 µM) | –
